Assay results published in ChEMBL document CHEMBL1667774, “Synthesis and evaluation of a class of new coumarin triazole derivatives as potential antimicrobial agents” (2011).
In brackets after ≈: the same amount, converted by molar mass.

Columns and labels:
[1] = system: Saccharomyces cerevisiae; test: Antifungal activity against Saccharomyces cerevisiae ATCC 9763 by twofold broth dilution method; type: functional
Outline: (§1)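 Two-fold broth dilution in 96-well micro-test plates, following NCCLS recommendations. Enoxacin and Chloromycin served as positive controls for bacteria, and Fluconazole for fungi. The read-out is the MIC in µg/mL.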

[2] = system: Shigella dysenteriae; test: Antimicrobial activity against Shigella dysenteriae ATCC 49550 by twofold broth dilution method; type: functional
Outline: (§2)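 Antibacterial MIC, determined by two-fold serial broth dilution following the NCCLS-recommended method. Clinical antimicrobial drugs were run alongside as positive controls.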

[3] = system: Micrococcus luteus; test: Antimicrobial activity against Micrococcus luteus ATCC 4698 by twofold broth dilution method; type: functional; outline: as §1
[4] = system: Salmonella typhi; test: Antimicrobial activity against Salmonella typhi ATCC 9484 by twofold broth dilution method; type: functional, Salmonella enterica subsp. enterica serovar Typhi; conditions: Salmonella enterica; outline: as §2
[5] = system: Staphylococcus aureus; test: Antimicrobial activity against Staphylococcus aureus ATCC 25923 by twofold broth dilution method; type: functional; outline: as §1
[6] = system: Candida albicans; test: Antifungal activity against Candida albicans ATCC 76615 by twofold broth dilution method; type: functional; outline: as §1
[7] = system: Staphylococcus aureus; test: Antimicrobial activity against methicillin-resistant Staphylococcus aureus N 315 by twofold broth dilution method; type: functional; outline: as §2
[8] = system: Aspergillus fumigatus; test: Antifungal activity against Aspergillus fumigatus ATCC 96918 by twofold broth dilution method; type: functional; outline: as §1
[9] = system: Proteus vulgaris; test: Antimicrobial activity against Proteus vulgaris ATCC 6896 by twofold broth dilution method; type: functional; outline: as §1
[10] = system: Escherichia coli; test: Antimicrobial activity against Escherichia coli ATCC 25922 by twofold broth dilution method; type: functional; outline: as §1
[11] = system: Bacillus subtilis; test: Antimicrobial activity against Bacillus subtilis ATCC 6633 by twofold broth dilution method; type: functional; outline: as §1

Structure (SMILES) | MIC [1] | MIC [2] | MIC [3] | MIC [4] | MIC [5] | MIC [6] | MIC [7] | MIC [8] | MIC [9] | MIC [10] | MIC [11]
Cc1cc(=O)oc2cc(OCCCCn3cncn3)ccc12 | 4 µg/mL (≈ 13.4 µM) | 16 µg/mL (≈ 53.5 µM) | 4 µg/mL (≈ 13.4 µM) | 16 µg/mL (≈ 53.5 µM) | 2 µg/mL (≈ 6.68 µM) | 2 µg/mL (≈ 6.68 µM) | 8 µg/mL (≈ 26.7 µM) | 16 µg/mL (≈ 53.5 µM) | 16 µg/mL (≈ 53.5 µM) | 8 µg/mL (≈ 26.7 µM) | 2 µg/mL (≈ 6.68 µM)
Cc1cc(=O)oc2cc(OCCCCCCn3cncn3)cc(OCCCCCCn3cncn3)c12 | 4 µg/mL (≈ 8.09 µM) | 8 µg/mL (≈ 16.2 µM) | 8 µg/mL (≈ 16.2 µM) | 16 µg/mL (≈ 32.3 µM) | 8 µg/mL (≈ 16.2 µM) | 4 µg/mL (≈ 8.09 µM) | 16 µg/mL (≈ 32.3 µM) | 32 µg/mL (≈ 64.7 µM) | 8 µg/mL (≈ 16.2 µM) | 8 µg/mL (≈ 16.2 µM) | 4 µg/mL (≈ 8.09 µM)
Cc1cc(=O)oc2cc(OCCCCCn3cncn3)ccc12 | 16 µg/mL (≈ 51.1 µM) | 32 µg/mL (≈ 102 µM) | 8 µg/mL (≈ 25.5 µM) | 16 µg/mL (≈ 51.1 µM) | 4 µg/mL (≈ 12.8 µM) | 8 µg/mL (≈ 25.5 µM) | 16 µg/mL (≈ 51.1 µM) | 16 µg/mL (≈ 51.1 µM) | 32 µg/mL (≈ 102 µM) | 32 µg/mL (≈ 102 µM) | 4 µg/mL (≈ 12.8 µM)
Cc1cc(=O)oc2cc(OCCCCCn3cncn3)cc(OCCCCCn3cncn3)c12 | 4 µg/mL (≈ 8.57 µM) | 4 µg/mL (≈ 8.57 µM) | 4 µg/mL (≈ 8.57 µM) | 4 µg/mL (≈ 8.57 µM) | 2 µg/mL (≈ 4.29 µM) | 2 µg/mL (≈ 4.29 µM) | 8 µg/mL (≈ 17.1 µM) | 32 µg/mL (≈ 68.6 µM) | 4 µg/mL (≈ 8.57 µM) | 8 µg/mL (≈ 17.1 µM) | 4 µg/mL (≈ 8.57 µM)
CCn1cc(C(=O)O)c(=O)c2cc(F)c(N3CCNCC3)nc21 [ENOXACIN] | – | 1 µg/mL (≈ 3.12 µM) | ≤ 1 µg/mL | 2 µg/mL (≈ 6.24 µM) | 1 µg/mL (≈ 3.12 µM) | – | 4 µg/mL (≈ 12.5 µM) | – | 1 µg/mL (≈ 3.12 µM) | 1 µg/mL (≈ 3.12 µM) | 1 µg/mL (≈ 3.12 µM)
Cc1cc(=O)oc2cc(OCCCCn3cncn3)cc(OCCCCn3cncn3)c12 | 2 µg/mL (≈ 4.56 µM) | 1 µg/mL (≈ 2.28 µM) | 1 µg/mL (≈ 2.28 µM) | 1 µg/mL (≈ 2.28 µM) | 1 µg/mL (≈ 2.28 µM) | 1 µg/mL (≈ 2.28 µM) | 2 µg/mL (≈ 4.56 µM) | 4 µg/mL (≈ 9.12 µM) | 2 µg/mL (≈ 4.56 µM) | 1 µg/mL (≈ 2.28 µM) | 2 µg/mL (≈ 4.56 µM)
Cc1cc(=O)oc2cc(OCc3ccc(CBr)cc3)cc(OCc3ccc(CBr)cc3)c12 | 256 µg/mL (≈ 459 µM) | 512 µg/mL (≈ 917 µM) | 256 µg/mL (≈ 459 µM) | 256 µg/mL (≈ 459 µM) | 256 µg/mL (≈ 459 µM) | 256 µg/mL (≈ 459 µM) | 512 µg/mL (≈ 917 µM) | 256 µg/mL (≈ 459 µM) | 512 µg/mL (≈ 917 µM) | 512 µg/mL (≈ 917 µM) | 128 µg/mL (≈ 229 µM)
Cc1cc(=O)oc2cc(O)cc(O)c12 [5,7-DIHYDROXY-4-METHYLCOUMARIN] | 256 µg/mL (≈ 1330 µM) | 256 µg/mL (≈ 1330 µM) | 64 µg/mL (≈ 333 µM) | 256 µg/mL (≈ 1330 µM) | 32 µg/mL (≈ 167 µM) | 64 µg/mL (≈ 333 µM) | 64 µg/mL (≈ 333 µM) | 256 µg/mL (≈ 1330 µM) | 128 µg/mL (≈ 666 µM) | 128 µg/mL (≈ 666 µM) | 64 µg/mL (≈ 333 µM)
Cc1cc(=O)oc2cc(OCc3ccc(Cn4cncn4)cc3)ccc12 | 64 µg/mL (≈ 184 µM) | 64 µg/mL (≈ 184 µM) | 32 µg/mL (≈ 92.1 µM) | 64 µg/mL (≈ 184 µM) | 32 µg/mL (≈ 92.1 µM) | 32 µg/mL (≈ 92.1 µM) | 64 µg/mL (≈ 184 µM) | 64 µg/mL (≈ 184 µM) | 64 µg/mL (≈ 184 µM) | 64 µg/mL (≈ 184 µM) | 32 µg/mL (≈ 92.1 µM)
Cc1cc(=O)oc2cc(O)ccc12 [HYMECROMONE] | 128 µg/mL (≈ 727 µM) | 512 µg/mL (≈ 2910 µM) | 32 µg/mL (≈ 182 µM) | 128 µg/mL (≈ 727 µM) | 32 µg/mL (≈ 182 µM) | 64 µg/mL (≈ 363 µM) | 64 µg/mL (≈ 363 µM) | 128 µg/mL (≈ 727 µM) | 256 µg/mL (≈ 1450 µM) | 128 µg/mL (≈ 727 µM) | 32 µg/mL (≈ 182 µM)
O=C(N[C@H](CO)[C@H](O)c1ccc([N+](=O)[O-])cc1)C(Cl)Cl [CHLORAMPHENICOL] | – | 4 µg/mL (≈ 12.4 µM) | ≤ 4 µg/mL | 4 µg/mL (≈ 12.4 µM) | 4 µg/mL (≈ 12.4 µM) | – | 16 µg/mL (≈ 49.5 µM) | – | 8 µg/mL (≈ 24.8 µM) | 8 µg/mL (≈ 24.8 µM) | 8 µg/mL (≈ 24.8 µM)
Cc1cc(=O)oc2cc(OCCCCCCOc3ccc4c(C)cc(=O)oc4c3)ccc12 | 256 µg/mL (≈ 589 µM) | 512 µg/mL (≈ 1180 µM) | 128 µg/mL (≈ 295 µM) | 512 µg/mL (≈ 1180 µM) | 256 µg/mL (≈ 589 µM) | 512 µg/mL (≈ 1180 µM) | 512 µg/mL (≈ 1180 µM) | 512 µg/mL (≈ 1180 µM) | 256 µg/mL (≈ 589 µM) | 256 µg/mL (≈ 589 µM) | 128 µg/mL (≈ 295 µM)
Cc1cc(=O)oc2cc(OCCCCBr)cc(OCCCCBr)c12 | 256 µg/mL (≈ 554 µM) | 256 µg/mL (≈ 554 µM) | 256 µg/mL (≈ 554 µM) | 256 µg/mL (≈ 554 µM) | 256 µg/mL (≈ 554 µM) | 128 µg/mL (≈ 277 µM) | 512 µg/mL (≈ 1110 µM) | 256 µg/mL (≈ 554 µM) | 256 µg/mL (≈ 554 µM) | 512 µg/mL (≈ 1110 µM) | 128 µg/mL (≈ 277 µM)
Cc1cc(=O)oc2cc(OCCCCCBr)ccc12 | 512 µg/mL (≈ 1570 µM) | 256 µg/mL (≈ 787 µM) | 256 µg/mL (≈ 787 µM) | 512 µg/mL (≈ 1570 µM) | 128 µg/mL (≈ 394 µM) | 128 µg/mL (≈ 394 µM) | 256 µg/mL (≈ 787 µM) | 256 µg/mL (≈ 787 µM) | 512 µg/mL (≈ 1570 µM) | 512 µg/mL (≈ 1570 µM) | 128 µg/mL (≈ 394 µM)
Cc1cc(=O)oc2cc(OCc3ccc(Cn4cncn4)cc3)cc(OCc3ccc(Cn4cncn4)cc3)c12 | 32 µg/mL (≈ 59.9 µM) | 64 µg/mL (≈ 120 µM) | 64 µg/mL (≈ 120 µM) | 32 µg/mL (≈ 59.9 µM) | 32 µg/mL (≈ 59.9 µM) | 32 µg/mL (≈ 59.9 µM) | 64 µg/mL (≈ 120 µM) | 64 µg/mL (≈ 120 µM) | 32 µg/mL (≈ 59.9 µM) | 64 µg/mL (≈ 120 µM) | 64 µg/mL (≈ 120 µM)
